# From ChEMBL document CHEMBL5385966, “Synthesis and biological evaluation of new naphthalimide-thiourea derivatives as potent antimicrobial agents active against multidrug-resistant Staphylococcus aureus and Mycobacterium tuberculosis” (RSC Med Chem, 2024)
# Calls of active or inactive are those of the source. No cut-off for these calls is given here.
# Assays:
# Staphylococcus aureus [1] = assay: Antibacterial activity against Staphylococcus aureus ATCC 29213 assessed as bacterial growth inhibition incubated for 16 to 18 hrs by CLSI based antibiotic susceptibility testing method; assay type: functional; settings: time 16-18 hrs
# Summary of the method: (§1)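 Broth microdilution in cation-adjusted Mueller-Hinton broth. Compounds were tested at […], with levofloxacin as reference and medium-only controls. Plates were incubated at 37 °C for 16-18 h. MIC was the lowest concentration with no visible growth; three independent determinations, each in duplicate.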
# Acinetobacter baumannii = assay: Antibacterial activity against Acinetobacter baumannii BAA 1605 assessed as bacterial growth inhibition incubated for 16 to 18 hrs by CLSI based antibiotic susceptibility testing method; assay type: functional, organism-based; settings: time 16-18 hrs; summary of the method: as §1
# [2] = tested on: Mycolicibacterium fortuitum; assay: Antimycobacterial activity against Mycobacterium fortuitum ATCC 6841 assessed as bacterial growth inhibition incubated for 72 hrs by resazurin dye based broth microdilution method; assay type: functional, organism-based
# Summary of the method: (§2)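 Broth microdilution in Middlebrook 7H9 with 10% ADC-Tween-80 (0.2% glycerol, 0.05% Tween-80), inoculum ~10⁶ cfu/mL. Compounds came from 10 mg/mL DMSO stocks and were tested as two-fold serial dilutions at 37 °C, 7 days for M. tuberculosis H37Rv and 72 h for NTM. Growth was read visually with PrestoBlue resazurin dye; MIC was the lowest concentration preventing growth. Triplicate determinations, each in duplicate.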
# Escherichia coli = assay: Antibacterial activity against Escherichia coli ATCC 25922 assessed as bacterial growth inhibition incubated for 16 to 18 hrs by CLSI based antibiotic susceptibility testing method; assay type: functional, organism-based; settings: time 16-18 hrs; summary of the method: as §1
# Staphylococcus aureus [3] = assay: Antibacterial activity against methicillin/ceftriaxone/meropenem-resistant Staphylococcus aureus NRS10198 clinical isolate assessed as bacterial growth inhibition incubated for 16 to 18 hrs by CLSI based antibiotic susceptibility testing method; assay type: functional; settings: time 16-18 hrs; summary of the method: as §1
# [4] = tested on: Mycobacteroides abscessus; assay: Antimycobacterial activity against Mycobacterium abscessus ATCC 19977 assessed as bacterial growth inhibition incubated for 72 hrs by resazurin dye based broth microdilution method; assay type: functional, organism-based; summary of the method: as §2
# Staphylococcus aureus [5] = assay: Antibacterial activity against methicillin/ceftriaxone/meropenem-resistant Staphylococcus aureus NRS10192 clinical isolate assessed as bacterial growth inhibition incubated for 16 to 18 hrs by CLSI based antibiotic susceptibility testing method; assay type: functional; settings: time 16-18 hrs; summary of the method: as §1
# [6] = tested on: Mycobacterium tuberculosis; assay: Antimycobacterial activity against Mycobacterium tuberculosis H37Rv ATCC 27294 assessed as bacterial growth inhibition incubated for 7 days by resazurin dye based broth microdilution method; assay type: functional; settings: H37Rv ATCC 27294, 168 h, time 7 day; summary of the method: as §2
# Staphylococcus aureus [7] = assay: Antibacterial activity against methicillin/ceftriaxone-resistant Staphylococcus aureus NRS10194 clinical isolate assessed as bacterial growth inhibition incubated for 16 to 18 hrs by CLSI based antibiotic susceptibility testing method; assay type: functional; settings: time 16-18 hrs; summary of the method: as §1
# Staphylococcus aureus [8] = assay: Antibacterial activity against methicillin/ceftriaxone/meropenem-resistant Staphylococcus aureus NRS10186 clinical isolate assessed as bacterial growth inhibition incubated for 16 to 18 hrs by CLSI based antibiotic susceptibility testing method; assay type: functional; settings: time 16-18 hrs; summary of the method: as §1
# Staphylococcus aureus [9] = assay: Antibacterial activity against methicillin/ceftriaxone/meropenem/vancomycin/teicoplanin-resistant Staphylococcus aureus VRS12 clinical isolate assessed as bacterial growth inhibition incubated for 16 to 18 hrs by CLSI based antibiotic susceptibility testing method; assay type: functional; settings: time 16-18 hrs; summary of the method: as §1
# Staphylococcus aureus [10] = assay: Antibacterial activity against methicillin/ceftriaxone/meropenem-resistant Staphylococcus aureus NRS10193 clinical isolate assessed as bacterial growth inhibition incubated for 16 to 18 hrs by CLSI based antibiotic susceptibility testing method; assay type: functional; settings: time 16-18 hrs; summary of the method: as §1
# Staphylococcus aureus [11] = assay: Antibacterial activity against methicillin/ceftriaxone/meropenem/vancomycin/teicoplanin-resistant Staphylococcus aureus VRS4 clinical isolate assessed as bacterial growth inhibition incubated for 16 to 18 hrs by CLSI based antibiotic susceptibility testing method; assay type: functional; settings: time 16-18 hrs; summary of the method: as §1
# Staphylococcus aureus [12] = assay: Antibacterial activity against methicillin/ceftriaxone/meropenem/gentamycin/vancomycin/teicoplanin-resistant Staphylococcus aureus VRS1 clinical isolate assessed as bacterial growth inhibition incubated for 16 to 18 hrs by CLSI based antibiotic susceptibility testing method; assay type: functional; settings: time 16-18 hrs; summary of the method: as §1
# Staphylococcus aureus [13] = assay: Antibacterial activity against methicillin/ceftriaxone/meropenem-resistant Staphylococcus aureus NRS10129 clinical isolate assessed as bacterial growth inhibition incubated for 16 to 18 hrs by CLSI based antibiotic susceptibility testing method; assay type: functional; settings: time 16-18 hrs; summary of the method: as §1
# Staphylococcus aureus [14] = assay: Antibacterial activity against methicillin/ceftriaxone/meropenem-resistant Staphylococcus aureus NRS10191 clinical isolate assessed as bacterial growth inhibition incubated for 16 to 18 hrs by CLSI based antibiotic susceptibility testing method; assay type: functional; settings: time 16-18 hrs; summary of the method: as §1
# Staphylococcus aureus [15] = assay: Antibacterial activity against methicillin-sensitive Staphylococcus aureus ATCC 29213 clinical isolate assessed as bacterial growth inhibition incubated for 16 to 18 hrs by CLSI based antibiotic susceptibility testing method; assay type: functional; settings: time 16-18 hrs; summary of the method: as §1
# Pseudomonas aeruginosa = assay: Antibacterial activity against Pseudomonas aeruginosa ATCC 27853 assessed as bacterial growth inhibition incubated for 16 to 18 hrs by CLSI based antibiotic susceptibility testing method; assay type: functional, organism-based; settings: time 16-18 hrs; summary of the method: as §1
# Staphylococcus aureus [16] = assay: Antibacterial activity against methicillin/ceftriaxone/meropenem/gentamycin/linezolid-resistant Staphylococcus aureus NRS10100 clinical isolate assessed as bacterial growth inhibition incubated for 16 to 18 hrs by CLSI based antibiotic susceptibility testing method; assay type: functional; settings: time 16-18 hrs; summary of the method: as §1
# Mycobacteroides chelonae = assay: Antimycobacterial activity against Mycobacteroides chelonae ATCC 35752 assessed as bacterial growth inhibition incubated for 72 hrs by resazurin dye based broth microdilution method; assay type: functional, organism-based; summary of the method: as §2
# Staphylococcus aureus [17] = assay: Antibacterial activity against methicillin/ceftriaxone/meropenem/gentamycin/linezolid-resistant Staphylococcus aureus NRS10119 clinical isolate assessed as bacterial growth inhibition incubated for 16 to 18 hrs by CLSI based antibiotic susceptibility testing method; assay type: functional; settings: time 16-18 hrs; summary of the method: as §1
# Klebsiella pneumoniae = assay: Antibacterial activity against Klebsiella pneumoniae BAA 1705 assessed as bacterial growth inhibition incubated for 16 to 18 hrs by CLSI based antibiotic susceptibility testing method; assay type: functional, organism-based; settings: time 16-18 hrs; summary of the method: as §1
smiles,measurement,setting,value
C[C@H]1COc2c(N3CCN(C)CC3)c(F)cc3c(=O)c(C(=O)O)cn1c23 [LEVOFLOXACIN ANHYDROUS],MIC,Staphylococcus aureus [1],0.063 µg/mL
same,growth inhibition (GI),Acinetobacter baumannii,inactive
same,growth inhibition (GI),[2],inactive
same,growth inhibition (GI),Escherichia coli,inactive
same,MIC,Staphylococcus aureus [3],32 µg/mL
same,growth inhibition (GI),[4],inactive
same,MIC,Staphylococcus aureus [5],8 µg/mL
same,MIC,[6],0.6 µg/mL
same,MIC,Staphylococcus aureus [7],0.125 µg/mL
same,MIC,Staphylococcus aureus [8],4 µg/mL
same,MIC,Staphylococcus aureus [9],32 µg/mL
same,MIC,Staphylococcus aureus [10],32 µg/mL
same,MIC,Staphylococcus aureus [11],> 64 µg/mL
same,MIC,Staphylococcus aureus [12],32 µg/mL
same,MIC,Staphylococcus aureus [13],0.25 µg/mL
same,MIC,Staphylococcus aureus [14],16 µg/mL
same,MIC,Staphylococcus aureus [15],0.25 µg/mL
same,growth inhibition (GI),Pseudomonas aeruginosa,inactive
same,MIC,Staphylococcus aureus [16],0.125 µg/mL
same,growth inhibition (GI),Mycobacteroides chelonae,inactive
same,MIC,Staphylococcus aureus [17],16 µg/mL
same,growth inhibition (GI),Klebsiella pneumoniae,inactive
CN[C@H](CC(C)C)C(=O)N[C@H]1C(=O)N[C@@H](CC(N)=O)C(=O)N[C@H]2C(=O)N[C@H]3C(=O)N[C@H](C(=O)N[C@H](C(=O)O)c4cc(O)cc(O)c4-c4cc3ccc4O)[C@H](O)c3ccc(c(Cl)c3)Oc3cc2cc(c3O[C@@H]2O[C@H](CO)[C@@H](O)[C@H](O)[C@H]2O[C@H]2C[C@](C)(N)[C@H](O)[C@H](C)O2)Oc2ccc(cc2Cl)[C@H]1O [VANCOMYCIN],MIC,Staphylococcus aureus [9],> 64 µg/mL
same,MIC,Staphylococcus aureus [11],> 64 µg/mL
same,MIC,Staphylococcus aureus [12],> 64 µg/mL
O=C(Nc1ccc(Cl)cc1)N1CCN(CCN2C(=O)c3cccc4cccc(c34)C2=O)CC1,MIC,Staphylococcus aureus [1],> 64 µg/mL
same,growth inhibition (GI),Acinetobacter baumannii,inactive
same,growth inhibition (GI),[2],inactive
same,growth inhibition (GI),Escherichia coli,inactive
same,growth inhibition (GI),[4],inactive
same,MIC,[6],8 µg/mL
same,growth inhibition (GI),Pseudomonas aeruginosa,inactive
same,growth inhibition (GI),Mycobacteroides chelonae,inactive
same,growth inhibition (GI),Klebsiella pneumoniae,inactive
O=C1c2cccc3cccc(c23)C(=O)N1CCN1CCN(C(=S)Nc2ccc(Cl)cc2)CC1,MIC,Staphylococcus aureus [1],> 64 µg/mL
same,growth inhibition (GI),Acinetobacter baumannii,inactive
same,growth inhibition (GI),[2],inactive
same,growth inhibition (GI),Escherichia coli,inactive
same,growth inhibition (GI),[4],inactive
same,MIC,[6],> 64 µg/mL
same,growth inhibition (GI),Pseudomonas aeruginosa,inactive
same,growth inhibition (GI),Mycobacteroides chelonae,inactive
same,growth inhibition (GI),Klebsiella pneumoniae,inactive
